Assay results from ChEMBL document CHEMBL1124107, “Antihypertensive thiadiazoles. 1. Synthesis of some 2-aryl-5-hydrazino-1,3,4-thiadiazoles with vasodilator activity” (1988).
Calls of active or inactive are those of the source. The rule behind the calls is not given here.

What was measured:
[1] = tested on: Rattus norvegicus; assay: Maximum percentage reduction in mean blood pressure in metacorticoid (DOCA) hypertensive rats at standard intraperitoneal dose of 100 mg/kg; type: functional; settings: route oral, in the assay text read “oral” for “intraperitoneal”
Method in brief: (§1)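 DOCA hypertensive rats, n = 3-5. Food removed 18 h before oral dosing; ip injections given to unstarved animals. Blood pressure recorded by pressure transducer under minimal restraint, twice before dosing with drug or isotonic saline vehicle, then at 1, 2, 3, 5 and 22 h. MABP taken as diastolic plus one-third pulse pressure.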

[2] = tested on: Rattus norvegicus; assay: Maximum percentage reduction in mean blood pressure in metacorticoid (DOCA) hypertensive rats at a standard oral dose of 100 mg/kg; type: functional; method in brief: as §1
[3] = tested on: Rattus norvegicus; assay: Maximum percentage reduction in mean blood pressure and heart rate in metacorticoid (DOCA) hypertensive rats at a standard oral dose of 100 mg/kg; IA = Inactive, Maximum percentage fall in MABP <10%; type: functional, organism-based; set-up: dose 100 mg/kg; method in brief: as §1
[4] = species: Rattus norvegicus; assay: Increase in diastolic blood pressure for 6 Htz electrical stimulation in the pithed rats; type: functional, Artery
Method in brief: (§2)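 Male rats (200-300 g) pretreated ip with drug or isotonic saline, groups of five, 1 or 2 h before pithing. Halothane anesthesia, tracheal cannulation, CNS destroyed via left orbit and spinal cord, artificial respiration with room air at 50 strokes/min. Pressor responses to iv noradrenaline (0.1-1.0 ug/kg), iv angiotensin (0.03-0.3 ug/kg), or whole sympathetic outflow stimulation.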

[5] = tested on: Rattus norvegicus; assay: Increase in diastolic blood pressure for 1.0 ug/kg intravenous dosing of noradrenaline in pithed rats; type: functional, Artery; method in brief: as §2
[6] = tested on: Rattus norvegicus; assay: Increase in diastolic blood pressure for 0.03 ug/kg intravenous dosing of angiotensin in pithed rats; type: functional, Artery; method in brief: as §2
[7] = species: Rattus norvegicus; assay: Increase in diastolic blood pressure for 1 Htz electrical stimulation in the pithed rats; type: functional, Artery; method in brief: as §2
[8] = species: Rattus norvegicus; assay: Increase in diastolic blood pressure for 3 Htz electrical stimulation in the pithed rats; type: functional, Artery; method in brief: as §2
[9] = tested on: Rattus norvegicus; assay: Increase in diastolic blood pressure for 0.1 ug/kg intravenous dosing of angiotensin in pithed rats; type: functional, Artery; method in brief: as §2
[10] = tested on: Rattus norvegicus; assay: Maximum percentage reduction in mean blood pressure and heart rate in metacorticoid (DOCA) hypertensive rats at a standard oral dose of 100 mg/kg
[11] = tested on: Rattus norvegicus; assay: Increase in diastolic blood pressure for 0.3 ug/kg intravenous dosing of noradrenaline in pithed rats; type: functional, Artery; method in brief: as §2
[12] = tested on: Rattus norvegicus; assay: Increase in diastolic blood pressure for 0.1 ug/kg intravenous dosing of noradrenaline in pithed rats; type: functional, Artery; method in brief: as §2
[13] = tested on: Rattus norvegicus; assay: Increase in diastolic blood pressure for 0.3 ug/kg intravenous dosing of angiotensin in pithed rats; type: functional, Artery; method in brief: as §2
[14] = tested on: Rattus norvegicus; assay: Maximum percentage reduction in mean blood pressure in metacorticoid (DOCA) hypertensive rats at a standard oral dose of 50 mg/kg; type: functional; method in brief: as §1
[15] = tested on: Rattus norvegicus; assay: Maximum percentage reduction in mean blood pressure and heart rate in metacorticoid (DOCA) hypertensive rats at a standard intraperitoneal dose of 100 mg/kg; type: functional; settings: route oral, in the assay text read “oral” for “intraperitoneal”; method in brief: as §1
[16] = tested on: Rattus norvegicus; assay: Maximum percentage reduction in mean blood pressure and heart rate in metacorticoid (DOCA) hypertensive rats at a standard oral dose of 50 mg/kg; type: functional; method in brief: as §1
[17] = tested on: Rattus norvegicus; assay: Maximum percentage reduction in mean blood pressure and heart rate in metacorticoid (DOCA) hypertensive rats at a standard oral dose of 25 mg/kg; type: functional; method in brief: as §1
[18] = species: Rattus norvegicus; assay: Increase in diastolic blood pressure at 3 Htz electrical stimulation in the pithed rats; type: functional, Artery; method in brief: as §2
[19] = tested on: Rattus norvegicus; assay: Increase in diastolic blood pressure at 0.1 ug/kg intravenous dosing of noradrenaline in pithed rats; type: functional, Artery; method in brief: as §2
[20] = tested on: Rattus norvegicus; assay: Increase in diastolic blood pressure at 0.3 ug/kg intravenous dosing of angiotensin in pithed rats; type: functional, Artery; method in brief: as §2
[21] = species: Rattus norvegicus; assay: Increase in diastolic blood pressure at 6 Htz electrical stimulation in the pithed rats; type: functional, Artery; method in brief: as §2
[22] = tested on: Rattus norvegicus; assay: Maximum percentage reduction in mean blood pressure in metacorticoid (DOCA) hypertensive rats at a standard oral dose of 25 mg/kg; type: functional; method in brief: as §1
[23] = tested on: Rattus norvegicus; assay: Increase in diastolic blood pressure at 0.3 ug/kg intravenous dosing of noradrenaline in pithed rats; type: functional, Artery; method in brief: as §2
[24] = species: Rattus norvegicus; assay: Increase in diastolic blood pressure at 1 Htz electrical stimulation in the pithed rats; type: functional, Artery; method in brief: as §2
[25] = tested on: Rattus norvegicus; assay: Increase in diastolic blood pressure at 1.0 ug/kg intravenous dosing of noradrenaline in pithed rats; type: functional, Artery; method in brief: as §2
[26] = tested on: Rattus norvegicus; assay: Increase in diastolic blood pressure at 0.1 ug/kg intravenous dosing of angiotensin in pithed rats; type: functional, Artery; method in brief: as §2
[27] = tested on: Rattus norvegicus; assay: Increase in diastolic blood pressure at 0.03 ug/kg intravenous dosing of angiotensin in pithed rats; type: functional, Artery; method in brief: as §2

Cl.NNc1nnc(-c2ccc(Cl)cc2)s1
Reduction [1]: 28%

Cl.NNc1nnc(-c2ccc(Cl)c(Cl)c2)s1
Reduction [2]: 17%

COc1cccc(OC)c1-c1nnc(NN)s1.Cl
Reduction [2]: 33%

Cl.NNc1nnc(-c2ccccc2)s1
Reduction [2]: 42%

Cc1ccc(-c2nnc(NN)s2)cc1.Cl
Reduction [2]: 28%

Cl.NNc1nnc(-c2cccc3ccccc23)s1
Reduction [2]: 26%

Cc1ccc(C)c(-c2nnc(NN)s2)c1.Cl
Reduction [2]: 50%

Cc1cccc(-c2nnc(NN)s2)c1C.Cl
Reduction [2]: 50%

CCCCCCOc1ccccc1-c1nnc(NN)s1
Reduction [3]: inactive

CC(C)(C)c1ccccc1-c1nnc(NN)s1
Reduction [2]: 58%

Nc1cc(N2CCCCC2)nc(N)[n+]1[O-] [MINOXIDIL]
Increase in blood pressure [4]: 31 mmHg
Increase in blood pressure [5]: 45 mmHg
Increase in blood pressure [6]: 6 mmHg
Increase in blood pressure [7]: 9 mmHg
Increase in blood pressure [8]: 25 mmHg
Increase in blood pressure [9]: 13 mmHg
Reduction [10]: 42%
Increase in blood pressure [11]: 25 mmHg
Increase in blood pressure [12]: 10 mmHg
Increase in blood pressure [13]: 25 mmHg

Cl.NNc1nnc(-c2ccccc2I)s1
Reduction [2]: 58%
Reduction [14]: 24%

Cc1ccc(F)cc1-c1nnc(NN)s1.Cl
Reduction [2]: 63%

CCCOc1ccccc1-c1nnc(NN)s1.Cl
Reduction [2]: 46%

COc1cccc(-c2nnc(NN)s2)c1.Cl
Reduction [2]: 18%

Cl.NNc1nnc(-c2ccccc2[N+](=O)[O-])s1
Reduction [2]: 26%

Cl.NNc1nnc(-c2ccsc2)s1
Reduction [2]: 33%

Cc1ccc(-c2nnc(NN)s2)cc1C.Cl
Reduction [2]: 22%

Cl.NNc1nnc(-c2ccccc2Cl)s1
Reduction [2]: 21%

Cc1ccsc1-c1nnc(NN)s1.Cl
Reduction [2]: 48%

Cl.NNc1nnc(-c2ccccn2)s1
Reduction [2]: 21%

NNc1nncc2ccccc12 [HYDRALAZINE]
Increase in blood pressure [4]: 54 mmHg
Increase in blood pressure [5]: 28 mmHg
Increase in blood pressure [6]: 8 mmHg
Increase in blood pressure [7]: 28 mmHg
Increase in blood pressure [8]: 42 mmHg
Increase in blood pressure [9]: 21 mmHg
Increase in blood pressure [11]: 15 mmHg
Increase in blood pressure [12]: 8 mmHg
Increase in blood pressure [13]: 38 mmHg

COc1ccc(-c2nnc(NN)s2)cc1OC.Cl
Reduction [15]: 24%

Cc1ccc(-c2nnc(NN)s2)c(C)c1.Cl
Reduction [2]: 61%

Cc1cc(C)cc(-c2nnc(NN)s2)c1.Cl
Reduction [2]: 18%

COc1cc2nc(N3CCN(C(=O)c4ccco4)CC3)nc(N)c2cc1OC [PRAZOSIN]
Increase in blood pressure [4]: 31 mmHg
Increase in blood pressure [5]: 49 mmHg
Increase in blood pressure [6]: 30 mmHg
Increase in blood pressure [7]: 18 mmHg
Increase in blood pressure [8]: 26 mmHg
Increase in blood pressure [9]: 45 mmHg
Increase in blood pressure [11]: 32 mmHg
Increase in blood pressure [12]: 23 mmHg
Increase in blood pressure [13]: 67 mmHg

Cc1ccccc1-c1nnc(NN)s1.Cl
Reduction [16]: 48%
Increase in blood pressure [4]: 41 mmHg
Increase in blood pressure [5]: 29 mmHg
Increase in blood pressure [6]: 12 mmHg
Reduction [17]: 33%
Increase in blood pressure [7]: 16 mmHg
Increase in blood pressure [8]: 32 mmHg
Increase in blood pressure [9]: 28 mmHg
Increase in blood pressure [11]: 16 mmHg
Increase in blood pressure [12]: 10 mmHg
Increase in blood pressure [13]: 50 mmHg

NNc1nnc(-c2ccco2)s1
Reduction [2]: 39%

CCC[S+]([O-])c1ccccc1-c1nnc(NN)s1.Cl (stereo not given)
Reduction [2]: 48%

CCc1ccccc1-c1nnc(NN)s1.Cl
Increase in blood pressure [18]: 25 mmHg
Increase in blood pressure [19]: 8 mmHg
Increase in blood pressure [20]: 25 mmHg
Increase in blood pressure [21]: 32 mmHg
Reduction [22]: 42%
Increase in blood pressure [23]: 14 mmHg
Increase in blood pressure [24]: 14 mmHg
Increase in blood pressure [25]: 22 mmHg
Increase in blood pressure [26]: 6 mmHg
Increase in blood pressure [27]: 2 mmHg
Reduction [14]: 54%

Cc1cccc(-c2nnc(NN)s2)c1.Cl
Reduction [2]: 29%

Cl.NNc1nnc(-c2ccccc2Br)s1
Reduction [2]: 48%

Cl.NNc1nnc(-c2cccc(O)c2)s1
Reduction [2]: 16%

COc1ccccc1-c1nnc(NN)s1.Cl
Reduction [2]: 46%
Reduction [14]: 39%

Cl.NNc1nnc(-c2cccs2)s1
Reduction [2]: 35%

Cc1cccc(C)c1-c1nnc(NN)s1.Cl
Reduction [2]: 54%

CSc1ccccc1-c1nnc(NN)s1.Cl
Reduction [2]: 41%

Cl.NNc1nnc(-c2ccccc2F)s1
Reduction [2]: 31%

NNc1nnc(-c2c(Cl)cccc2Cl)s1
Reduction [2]: 50%

Cl.NNc1nnc(-c2ccccc2C(F)(F)F)s1
Reduction [2]: 49%
Reduction [14]: 33%

Cl.NNc1nnc(-c2ccc(C(F)(F)F)cc2)s1
Reduction [2]: 21%

Cl.NNc1nnc(-c2cccc(Cl)c2)s1
Reduction [2]: 20%

Cl.NNc1nnc(-c2cccc(C(F)(F)F)c2)s1
Reduction [2]: 21%

COc1ccc(Cl)c(OC)c1-c1nnc(NN)s1.Cl
Reduction [2]: 53%

Cc1cc(F)ccc1-c1nnc(NN)s1.Cl
Reduction [2]: 58%

Cl.NNc1nnc(-c2ccccc2-c2ccccc2)s1
Reduction [2]: 18%

C[S+]([O-])c1ccccc1-c1nnc(NN)s1.Cl (stereo not given)
Increase in blood pressure [18]: 34 mmHg
Increase in blood pressure [19]: 6 mmHg
Increase in blood pressure [20]: 29 mmHg
Increase in blood pressure [21]: 47 mmHg
Reduction [22]: 31%
Increase in blood pressure [23]: 10 mmHg
Increase in blood pressure [24]: 19 mmHg
Increase in blood pressure [25]: 21 mmHg
Increase in blood pressure [26]: 11 mmHg
Increase in blood pressure [27]: 4 mmHg
Reduction [14]: 45%
